Reference: ChEMBL document CHEMBL4616694, “Selective Covalent Targeting of Mutated EGFR(T790M) with Chlorofluoroacetamide-Pyrimidines” (ACS Med Chem Lett, 2020)
pIC50: −log10 of the molar value. Activity calls are given as the source filed them. No cut-off for these calls is given here.

Tests used:
[1] = Half life of compound in phosphate buffer at pH 7.4 and 37 degree C under neutral aqueous condition in presence of excess glutathione; assay type: physicochemical; conditions: phosphate buffer with excess glutathione
Summary of the method: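 Compound was incubated with excess glutathione under neutral aqueous conditions (pH 7.4, 37 °C), and half-reaction time was determined from the time course.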

[2] = system: NCI-H1975; experiment: Antiproliferative activity against human NCI-H1975 cells harboring EGFR L858R/T790M mutant assessed as reduction in cell viability measured after 72 hrs by WST assay; assay type: functional, cell-based; conditions: NCI-H1975, 72 h
[3] = organism: Homo sapiens; experiment: Selectivity index, ratio of IC50 for wild type EGFR (unknown origin) to IC50 for human EGFR L858R/T790M mutant expressed in baculovirus infected insect cells
[4] = Selectivity index, ratio of IC50 for human NCI-H292 cells expressing wild type EGFR assessed as reduction in cell viability measured after 72 hrs by MTT assay to IC50 for human NCI-H1975 cells harboring EGFR L858R/T790M mutant assessed as reduction in cell viability measured after 72 hrs by MTT assay; assay type: functional
[5] = system: NCI-H292; experiment: Antiproliferative activity against human NCI-H292 cells expressing wild type EGFR assessed as reduction in cell viability measured after 72 hrs by WST assay; assay type: functional, cell-based; conditions: NCI-H292, 72 h
[6] = system: Epidermal growth factor receptor (Homo sapiens), P00533 [L858R,T790M]; experiment: Inhibition of EGFR L858R/T790M mutant in human H1975 cells assessed as reduction in autophosphorylation at Y1068 residue at 10 nM by Western blot analysis; assay type: cell-based
Summary of the method: (§1)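 H1975 cells were treated at 10 nM, and EGFR Y1068 autophosphorylation was assessed by western blot. For irreversibility, compound was washed out of the culture medium and phospho-EGFR was examined for at least 8 h afterwards.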

[7] = system: Epidermal growth factor receptor (Homo sapiens), P00533 [L858R,T790M]; experiment: Irreversible inhibition of EGFR L858R/T790M mutant in human H1975 cells assessed as reduction in autophosphorylation at Y1068 residue at 10 nM measured after 8 hrs post compound washout by Western blot analysis; assay type: cell-based; summary of the method: as §1
[8] = Cmax in BALB/c mouse at 25 mg/kg, po administered as single dose measured at 2 hrs; assay type: ADME, organism-based; set-up: dose 25 mg/kg, route oral; conditions: in vivo
Summary of the method: (§2)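 Mice received a single oral dose of 25 mg/kg. Plasma compound levels were followed over time, giving peak concentration with its time and mean residence time.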

[9] = Mean residence time in BALB/c mouse at 25 mg/kg, po administered as single dose measured at 2 hrs; assay type: ADME, organism-based; conditions: in vivo; summary of the method: as §2
[10] = system: Epidermal growth factor receptor (Homo sapiens), P00533 [L858R,T790M]; experiment: Binding affinity to recombinant human EGFR L858R/T790M mutant kinase domain expressed in baculovirus infected insect cells assessed as covalent bond formation between protein Cys797 residue-compound by LC-MS/MS analysis
[11] = system: Epidermal growth factor receptor (Homo sapiens), P00533 [L858R,T790M]; experiment: (§3) Binding affinity to recombinant human EGFR L858R/T790M mutant kinase domain assessed as fluorescent band formation at 2 uM pretreated with compound followed by subsequent addition of copper-catalyzed azide-alkyne cyclo with rhodamine azide measured after 72 hrs by coomassie brilliant blue staining based in-gel fluorescence assay
[12] = system: Epidermal growth factor receptor (Homo sapiens), P00533 [L858R,T790M]; experiment: as §3, with “compound-protein adduct” for “fluorescent band”
[13] = system: Epidermal growth factor receptor (Homo sapiens), P00533 [L858R,T790M]; experiment: (§4) Competitive binding affinity to EGFR L858R/T790M mutant in human H1975 cells assessed as fluorescent band formation at 5 uM pretreated with compound followed by subsequent addition of copper-catalyzed azide-alkyne cyclo with rhodamine azide measured after 1 hr in presence of osimertinib by in-gel fluorescence assay; assay type: cell-based
Summary of the method: (§5)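 H1975 cells were incubated with the alkyne CFA probe for 1 h at 37 °C. Labeled proteins were clicked to rhodamine-azide by CuAAC and resolved by in-gel fluorescence, with EGFR taken as the 175 kDa band. For competition, excess osimertinib was present. Labeling was also run across probe concentrations, including 1–10 µM.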

[14] = system: Epidermal growth factor receptor (Homo sapiens), P00533 [L858R,T790M]; experiment: as §3, with “stability of compound-protein adduct” for “fluorescent band formation”, “24” for “72”
[15] = system: Epidermal growth factor receptor (Homo sapiens), P00533 [L858R,T790M]; experiment: as §4, with “L858R/T790M” for “L858R/T790M mutant”, “formation by measuring molecular weight” for “formation”, “hr” for “hr in presence of osimertinib”; assay type: cell-based; summary of the method: as §5
[16] = target: Epidermal growth factor receptor (Homo sapiens) (UniProt P00533); experiment: Competitive binding affinity to EGFR in human H1975 cells assessed as protein labeling pretreated with compound followed by subsequent addition of copper-catalyzed azide-alkyne cyclo with rhodamine azide measured after 1 hr by in-gel fluorescence assay; assay type: cell-based; summary of the method: as §5
[17] = target: Epidermal growth factor receptor (Homo sapiens) (UniProt P00533); experiment: Competitive binding affinity to EGFR in human H1975 cells assessed as protein labeling at 1 uM pretreated with compound followed by subsequent addition of copper-catalyzed azide-alkyne cyclo with rhodamine azide by in-gel fluorescence assay; assay type: cell-based; conditions: TDE = time-dependent effect
Summary of the method: (§6)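 H1975 cells were labeled over time with 1 µM alkyne probe, with incubations extending to 10 h. Labeled proteins were conjugated to rhodamine-azide by copper-catalyzed azide-alkyne cycloaddition and read by in-gel fluorescence.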

[18] = target: Epidermal growth factor receptor (Homo sapiens) (UniProt P00533); experiment: Competitive binding affinity to EGFR in human H1975 cells assessed as protein labeling at 1 uM pretreated with compound followed by subsequent addition of copper-catalyzed azide-alkyne cyclo with rhodamine azide incubated for 10 hrs by in-gel fluorescence assay; assay type: cell-based; summary of the method: as §6
[19] = target: Epidermal growth factor receptor (Homo sapiens) (UniProt P00533); experiment: Competitive binding affinity to wild type EGFR expressed in human H292 cells assessed as protein labeling pretreated with compound followed by subsequent addition of copper-catalyzed azide-alkyne cyclo with rhodamine azide incubated for 2 hrs by in-gel fluorescence assay; assay type: cell-based
[20] = target: Epidermal growth factor receptor (Homo sapiens) (UniProt P00533); experiment: Competitive binding affinity to wild type EGFR expressed in human H292 cells assessed as protein labeling at 1 uM pretreated with compound followed by subsequent addition of copper-catalyzed azide-alkyne cyclo with rhodamine azide by in-gel fluorescence assay; assay type: cell-based; conditions: TDE = time-dependent effect
[21] = target: Epidermal growth factor receptor (Homo sapiens) (UniProt P00533); experiment: Competitive binding affinity to wild type EGFR expressed in human HEK293 cells assessed as protein labeling pretreated with compound followed by subsequent addition of copper-catalyzed azide-alkyne cyclo with rhodamine azide incubated for 2 hrs by in-gel fluorescence assay; assay type: cell-based
[22] = target: Epidermal growth factor receptor (Homo sapiens) (UniProt P00533); experiment: Competitive binding affinity to wild type EGFR expressed in human HEK293 cells assessed as protein labeling at 1 uM pretreated with compound followed by subsequent addition of copper-catalyzed azide-alkyne cyclo with rhodamine azide by in-gel fluorescence assay; assay type: cell-based; conditions: TDE = time-dependent effect
[23] = target: Epidermal growth factor receptor (Homo sapiens) (UniProt P00533); experiment: Competitive binding affinity to wild type EGFR expressed in human H292 cells assessed as SILAC ratio at 5 uM measured after 2 hrs by MS analysis; assay type: cell-based
[24] = target: Epidermal growth factor receptor (Homo sapiens) (UniProt P00533); experiment: Binding affinity to wild type EGFR expressed in human H292 cells assessed as protein labeling at 1 uM measured after 1 hr by pull down based Western blot analysis
[25] = system: Epidermal growth factor receptor (Homo sapiens), P00533 [L858R,T790M]; experiment: Binding affinity to EGFR L858R/T790M mutant expressed in human H1975 cells assessed as protein labeling at 1 uM measured after 1 hr by pull down based Western blot analysis
[26] = system: Epidermal growth factor receptor (Homo sapiens), P00533 [L858R,T790M]; experiment: as §3, with “rapid covalent modification” for “fluorescent band formation”
[27] = system: Epidermal growth factor receptor (Homo sapiens), P00533 [L858R,T790M]; experiment: Competitive binding affinity to EGFR L858R/T790M mutant expressed in human H1975 cells assessed as SILAC ratio at 5 uM measured after 2 hrs by MS analysis; assay type: cell-based
Summary of the method: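 SILAC mass spectrometry in isotopically labeled H1975 cells treated with the probe at 5 µM for 2 h at 37 °C, followed by streptavidin enrichment. Reported values are log2 median SILAC ratios (probe/DMSO or probe/probe) from triplicate MS analyses of a single enriched sample.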

## CNC(=O)[C@H](CSC(F)C(=O)N[C@@H](C)C(=O)Nc1cc(Nc2ncc(C(F)(F)F)c(-c3c[nH]c4ccccc34)n2)c(OC)cc1N(C)CCN(C)C)NC(C)=O (some centres undefined)
[1]
  half-life: 11.2 h

## COc1cc(N(C)CCN(C)C)c(NC(=O)[C@@H]2CCN2C(=O)C(F)Cl)cc1Nc1ncc(Cl)c(-c2c[nH]c3ccccc23)n1 (some centres undefined)
[2]
  pIC50: 6.42

## COc1cc(N(C)CCN(C)C)c(NC(=O)[C@H](C)NC(=O)C(F)Cl)cc1Nc1ncc(C(F)(F)F)c(-c2c[nH]c3ccccc23)n1 (some centres undefined)
[3]
  Ratio IC50: 44.7
[2]
  pIC50: 7.82
[4]
  Ratio IC50: 91.3
[5]
  pIC50: 5.86
[6]
  inhibition: Active
[7]
  inhibition: Active
[8]
  Cmax: 510 nM
[9]
  MRT: 8.9 h
[10]
  Activity: Active
[11]
  Activity: Active
[1]
  half-life: 49.4 h
[12]
  Activity: Active

## COc1cc(N(C)CCN(C)C)c(NC(=O)C(F)Cl)cc1Nc1ncc(C(F)(F)F)c(-c2c[nH]c3ccccc23)n1 (centres undefined)
[2]
  pIC50: 7.48
[4]
  Ratio IC50: 17.3
[5]
  pIC50: 6.24

## C#CCCN(C)CCN(C)c1cc(OC)c(Nc2ncc(C(F)(F)F)c(-c3c[nH]c4ccccc34)n2)cc1NC(=O)[C@H](C)NC(=O)C(F)Cl (some centres undefined)
[13]
  Activity: inactive
[2]
  pIC50: 7.29
[14]
  Activity: Active
[15]
  Activity: 175 kDa
[16]
  Activity: Dose-dependent effect
[17]
  Activity: Tde
[18]
  Activity: Active
[19]
  Activity: Dose-dependent effect
[20]
  Activity: Tde
[21]
  Activity: Dose-dependent effect
[22]
  Activity: Tde
[23]
  log(ratio): 3.2
[24]
  Activity: Active
[25]
  Activity: Active

## COc1cc(N(C)CCN(C)C)c(NC(=O)C(F)Cl)cc1Nc1ncc(Cl)c(-c2c[nH]c3ccccc23)n1 (centres undefined)
[2]
  pIC50: 7.30

## COc1cc(N(C)CCN(C)C)c(NC(=O)[C@@H]2C[C@@H](O)CN2C(=O)C(F)Cl)cc1Nc1ncc(Cl)c(-c2c[nH]c3ccccc23)n1 (some centres undefined)
[2]
  pIC50: 6.82

## C=CC(=O)Nc1cc(Nc2nccc(-c3cn(C)c4ccccc34)n2)c(OC)cc1N(C)CCN(C)C [OSIMERTINIB]
[2]
  pIC50: […]
[4]
  Ratio IC50: […]
[5]
  pIC50: 6.66

## COc1cc(N(C)CCN(C)C)c(NC(=O)CNC(=O)C(F)Cl)cc1Nc1ncc(Cl)c(-c2c[nH]c3ccccc23)n1 (centres undefined)
[2]
  pIC50: 6.89

## COc1cc(N(C)CCN(C)C)c(NC(=O)[C@H](CC(C)C)NC(=O)C(F)Cl)cc1Nc1ncc(Cl)c(-c2c[nH]c3ccccc23)n1 (some centres undefined)
[2]
  pIC50: 7.28

## COc1cc(N(C)CCN(C)C)c(NC(=O)[C@H](CO)NC(=O)C(F)Cl)cc1Nc1ncc(Cl)c(-c2c[nH]c3ccccc23)n1 (some centres undefined)
[2]
  pIC50: 6.49

## COc1cc(N(C)CCN(C)C)c(NC(=O)[C@@H](C)NC(=O)C(F)Cl)cc1Nc1ncc(Cl)c(-c2c[nH]c3ccccc23)n1 (some centres undefined)
[2]
  pIC50: 6.36

## C#CCCN(C)CCN(C)c1cc(OC)c(Nc2nccc(-c3cn(C)c4ccccc34)n2)cc1NC(=O)C=C
[2]
  pIC50: 7.14
[26]
  Activity: Active
[16]
  Activity: Dose-dependent effect
[17]
  Activity: Tde
[27]
  log(ratio): -0.059
[24]
  Activity: Active
[25]
  Activity: Active

## COc1cc(N(C)CCN(C)C)c(NC(=O)[C@H](C)NC(C)=O)cc1Nc1ncc(C(F)(F)F)c(-c2c[nH]c3ccccc23)n1
[2]
  pIC50: 6.34
[4]
  Ratio IC50: 7.8
[5]
  pIC50: 5.44

## COc1cc(N(C)CCN(C)C)c(NC(=O)[C@@H]2CCCN2C(=O)C(F)Cl)cc1Nc1ncc(Cl)c(-c2c[nH]c3ccccc23)n1 (some centres undefined)
[2]
  pIC50: 7.25

## COc1cc(N(C)CCN(C)C)c(NC(=O)[C@H](C)NC(=O)C(F)Cl)cc1Nc1ncc(Cl)c(-c2c[nH]c3ccccc23)n1 (some centres undefined)
[2]
  pIC50: 7.51
[4]
  Ratio IC50: 22.9
[5]
  pIC50: 6.15
